The subject of series [1] is Rattus norvegicus. The experiment in a line: Decrease in myocardial fibrosis in SHR rat at 1.2 mg/kg/day, po. The conditions noted are these: Myocardium, read-out: INH.
Series [2] has as its target T1, Cytochrome P450 11B2, mitochondrial (Homo sapiens, UniProt P19099).
T1 sequence (P19099 whole entry): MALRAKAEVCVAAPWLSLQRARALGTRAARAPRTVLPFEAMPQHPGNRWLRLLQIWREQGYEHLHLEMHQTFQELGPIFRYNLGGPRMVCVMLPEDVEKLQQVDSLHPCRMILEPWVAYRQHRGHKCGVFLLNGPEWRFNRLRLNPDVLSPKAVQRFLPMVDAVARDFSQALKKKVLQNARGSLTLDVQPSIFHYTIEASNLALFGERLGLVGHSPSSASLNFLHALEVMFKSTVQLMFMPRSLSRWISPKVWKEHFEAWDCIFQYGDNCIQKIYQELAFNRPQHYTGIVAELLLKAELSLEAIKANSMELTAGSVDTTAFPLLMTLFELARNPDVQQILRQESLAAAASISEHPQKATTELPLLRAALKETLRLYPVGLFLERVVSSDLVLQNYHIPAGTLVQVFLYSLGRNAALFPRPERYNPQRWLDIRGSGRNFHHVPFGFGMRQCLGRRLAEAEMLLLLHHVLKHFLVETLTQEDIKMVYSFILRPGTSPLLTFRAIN
The experiment in a line: Inhibition of human CYP11B2 expressed in NCI-H295R cells assessed as reduction in aldosterone formation. Format: cell-based.

The species entered for series [3] is Homo sapiens. The series is described as follows: Selectivity ratio of IC50 for human CYP11B1 to IC50 for human CYP11B2. The method, boiled down: (§1)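 Whole-cell assay in V79MZ (Chinese hamster lung fibroblast) cells stably expressing human CYP11B2; a parallel line stably expressing human CYP11B1 gives the counter-target IC50. Selectivity is expressed as the CYP11B1/CYP11B2 IC50 ratio.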

Series [4] has as its target T1, Cytochrome P450 11B2, mitochondrial. The series is described as follows: Inhibition of human aldosterone synthase by cell based assay.
Series [5] deals with Rattus norvegicus. The experiment in a line: Decrease in aldosterone level Wistar rat plasma at 4 mg/kg, po measured after 2 hrs by radioimmunoassay. The series is classed as functional.
Series [6] is filed under the species Homo sapiens. The series is described as follows: Increase in aldosterone level in sodium depleted healthy human plasma. Format: functional.
Series [7] is filed under the species Homo sapiens. The series is described as follows: Decrease in diastolic blood pressure in hypertension patient at 50 mg, bid for 8 weeks. Format: functional, Artery.
The species entered for series [8] is Homo sapiens. The experiment in a line: Increase in aldosterone level in sodium depleted healthy human urine. The series is classed as functional.
Series [9] is filed under the species Homo sapiens. The series is described as follows: Increase in aldosterone level in primary aldosteronism patient plasma at 50 mg, bid for 31 days. Format: functional.
Series [10] concerns the target T1, Cytochrome P450 11B2, mitochondrial. The experiment in a line: Inhibition of human aldosterone synthase expressed in V79 MZ cells assessed as inhibition of aldosterone synthesis. The series is classed as cell-based, V79MZ.
The target is the same in series [11]. The series is described as follows: Inhibition of human aldosterone synthase.
In series [12] the target is T2, Cytochrome P450 11B1, mitochondrial (Homo sapiens, UniProt P15538).
T2 sequence (P15538 whole entry): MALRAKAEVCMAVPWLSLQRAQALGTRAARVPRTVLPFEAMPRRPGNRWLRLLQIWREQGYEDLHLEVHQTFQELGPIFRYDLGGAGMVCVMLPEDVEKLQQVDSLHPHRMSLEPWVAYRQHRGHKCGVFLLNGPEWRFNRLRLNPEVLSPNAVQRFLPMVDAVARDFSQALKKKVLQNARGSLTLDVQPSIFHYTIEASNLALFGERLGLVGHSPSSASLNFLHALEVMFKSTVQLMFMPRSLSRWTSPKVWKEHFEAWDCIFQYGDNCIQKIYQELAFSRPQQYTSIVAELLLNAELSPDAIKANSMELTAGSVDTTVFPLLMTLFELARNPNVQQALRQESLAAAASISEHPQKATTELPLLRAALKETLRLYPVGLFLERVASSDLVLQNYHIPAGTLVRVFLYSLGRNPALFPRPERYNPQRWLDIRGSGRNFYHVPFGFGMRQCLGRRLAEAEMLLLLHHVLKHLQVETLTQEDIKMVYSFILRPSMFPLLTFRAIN
The series is described as follows: Inhibition of human CYP11B1 expressed in NCI-H295R cells at 100 nM. The series is classed as cell-based.

Series [13] deals with T1, Cytochrome P450 11B2, mitochondrial. The series is described as follows: Inhibition of human aldosterone synthase expressed in V79 MZ cells. The series is classed as cell-based, V79MZ. The method, boiled down: as §1
Another series deals with T3, Cytochrome P450 1A2 (Homo sapiens, UniProt P05177).
T3 sequence (P05177 whole entry): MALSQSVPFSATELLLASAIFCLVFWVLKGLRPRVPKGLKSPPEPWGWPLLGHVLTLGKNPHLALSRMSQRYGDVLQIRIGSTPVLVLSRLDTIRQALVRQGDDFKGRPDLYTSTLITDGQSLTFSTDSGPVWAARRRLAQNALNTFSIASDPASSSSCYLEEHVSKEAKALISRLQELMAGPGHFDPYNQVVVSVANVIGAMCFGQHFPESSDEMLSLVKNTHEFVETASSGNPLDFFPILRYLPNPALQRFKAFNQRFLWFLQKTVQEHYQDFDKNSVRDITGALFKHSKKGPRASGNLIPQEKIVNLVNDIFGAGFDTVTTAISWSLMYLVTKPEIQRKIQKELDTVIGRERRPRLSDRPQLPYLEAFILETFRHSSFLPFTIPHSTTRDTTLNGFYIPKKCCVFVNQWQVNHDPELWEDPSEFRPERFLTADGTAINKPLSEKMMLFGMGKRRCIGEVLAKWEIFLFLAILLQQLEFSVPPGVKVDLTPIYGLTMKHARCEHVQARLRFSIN
The experiment in a line: Inhibition of CYP1A2 (unknown origin). Format: ADME.

The test system of series [14] is Rattus norvegicus. The experiment in a line: Decrease in corticosterone level Wistar rat plasma at 4 mg/kg, po measured after 2 hrs by radioimmunoassay. Format: functional.
The target in series [15] is T4, Cytochrome P450 11B2, mitochondrial (Rattus norvegicus, UniProt P30099).
T4 sequence (P30099 whole entry): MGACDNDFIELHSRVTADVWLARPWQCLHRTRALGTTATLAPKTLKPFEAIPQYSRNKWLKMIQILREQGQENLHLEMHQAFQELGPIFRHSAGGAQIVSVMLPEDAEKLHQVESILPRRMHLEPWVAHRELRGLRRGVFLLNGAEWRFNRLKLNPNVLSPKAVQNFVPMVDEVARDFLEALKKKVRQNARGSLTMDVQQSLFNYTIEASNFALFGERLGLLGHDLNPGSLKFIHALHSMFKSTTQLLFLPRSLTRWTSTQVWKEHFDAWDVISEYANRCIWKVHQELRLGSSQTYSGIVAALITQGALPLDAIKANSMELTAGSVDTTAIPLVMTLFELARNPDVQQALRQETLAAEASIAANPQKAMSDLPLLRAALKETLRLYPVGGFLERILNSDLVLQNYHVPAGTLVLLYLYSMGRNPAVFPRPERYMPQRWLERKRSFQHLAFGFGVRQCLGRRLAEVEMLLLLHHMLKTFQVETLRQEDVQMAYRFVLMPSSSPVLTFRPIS
The series is described as follows: Inhibition of aldosterone synthase in rat adrenal assessed as decrease in aldosterone level at 100 uM.

Series [16] deals with T4, Cytochrome P450 11B2, mitochondrial. The experiment in a line: Inhibition of aldosterone synthase in rat adrenal assessed as decrease in 18-OH-corticosterone level at 100 uM.
Series [17] addresses T1, Cytochrome P450 11B2, mitochondrial. The series is described as follows: Inhibition of human aldosterone synthase in homogenized rat glomerulosa tissue.
Series [18] is described as follows: Elimination half life in sodium depleted healthy human. The conditions noted are these: in vivo.
Series [19] in a line: Tmax in sodium depleted healthy human. As to conditions: in vivo.
Series [20] addresses T1, Cytochrome P450 11B2, mitochondrial. The experiment in a line: Inhibition of human CYP11B2 expressed in G402 cells. Format: cell-based, G-402.

`N#Cc1ccc([C@H]2CCCc3cncn32)cc1` [DEXFADROSTAT]: in the series with Rattus norvegicus [1], the inhibition in vivo at 1.2 mg/kg/day amounted to 50%.

Regarding `Cn1c(=O)oc2cc(-c3cncc(C(O)C(F)(F)F)c3)ccc21` (stereo not drawn), the IC50 in series [2] came out at 1.4 nM.

As to `Oc1ccc2c(c1)CC(Cc1ccncc1)C2` (stereo not drawn), in the series filed under Homo sapiens [3], the Ratio IC50 is less than 5. Besides, the IC50 in series [4] was 59 nM.

Take `Cc1ccncc1-c1cc(F)c2c(c1)CCc1nnc(C)n1-2`: the Ratio IC50 in the series filed under Homo sapiens [3] was found to be 421.

`CSc1ccc(C2CCCn3cncc32)cc1` (stereo not drawn) returned an inhibition in vivo at 4 mg/kg with Rattus norvegicus [5] of 62%.

For `COC(=O)[C@@H]1CC2=CC(=O)CC[C@]2(C)[C@@]23O[C@@H]2C[C@@]2(C)[C@@H](CC[C@@]24CCC(=O)O4)[C@H]13` [EPLERENONE], the Activity in the series listed under Homo sapiens [6] is 38%; in the series listed under Homo sapiens [7], -7.9 mmHg; in the series filed under Homo sapiens [8] it was 88%; in the series listed under Homo sapiens [9] it was 89%.

Turning to `CN[C@@H]1C[C@H]2O[C@@](C)([C@@H]1OC)n1c3ccccc3c3c4c(c5c6ccccc6n2c5c31)C(=O)NC4` [STAUROSPORINE], the IC50 in [10] amounted to 11 nM.

In turn, `CCOC(=O)c1cncn1C1c2ccccc2C(=O)OC1(C)C` (stereo not drawn) had an IC50 in [11] of 3 nM. In [12], this compound displayed an inhibition at 0.1 µM of 94%.

Consider `CCS(=O)(=O)N(Cc1cncc(-c2cccc(Cl)c2Cl)c1)C1CC1`, for which the IC50 in [2] worked out at 5 nM.

`Cc1cncc(-c2cc3n(n2)CCC(=O)N3)c1`: inhibition in [13] was half-maximal at 2.2 nM (IC50). Moreover, in the series listed under Homo sapiens [3], the Ratio IC50 came out at 128.

`c1cncc(C2CCCCCCC2)c1` came in with an IC50 on Cytochrome P450 1A2 greater than 100000 nM. In addition, the Ratio IC50 in the series listed under Homo sapiens [3] worked out at 50.

For `CCS(=O)(=O)NCc1cncc(-c2c(C)c3ccccc3n2C)c1`, in the series filed under Homo sapiens [3], the Ratio IC50 was 322.

On to `N#Cc1ccc2c(c1)C1(CCC2)OCCn2cncc21` (stereo not drawn), for which the inhibition in vivo at 4 mg/kg with Rattus norvegicus [5] was 82%; with Rattus norvegicus [14], 15%.

Consider `CC(O)c1c(F)cncc1-c1cc2cc(Cl)c(F)cc2o1` (stereo not drawn), for which the IC50 in series [2] is 2.5 nM. Also, the Ratio IC50 in the series listed under Homo sapiens [3] is 427.

Regarding `COc1cccc2c1CCC1C(c3cnc[nH]3)C21` (stereo not drawn), the Ratio IC50 in the series listed under Homo sapiens [3] was 2. In series [4], the IC50 came to 41 nM.

As for `CC(=O)S[C@@H]1CC2=CC(=O)C=C[C@]2(C)[C@H]2CC[C@@]3(C)[C@@H]([C@@H]4C[C@@H]4[C@@]34CCC(=O)O4)[C@H]12` [MESPIRENONE], the inhibition at 100 µM in series [15] and in series [16] was greater than 40% throughout.

In turn, `c1ccc2c(-c3cccc4cncn34)cccc2c1` had an IC50 in series [17] of 50 nM.

Turning to `Cn1c(-c2cncc3ccccc23)nc2ccc(F)c(F)c21`, the Ratio IC50 in the series filed under Homo sapiens [3] was greater than 1000.

With `N#Cc1ccc([C@H]2CCc3cncn32)c(F)c1` [OSILODROSTAT], the half-life in series [18] is 4 h. For the same compound, the Tmax in [19] stood at 1 h.

For `CC1(C)c2cc(Cl)ccc2C(=O)N1c1cncc(C2CCCN(S(C)(=O)=O)C2)n1` (stereo not drawn), the Ratio IC50 in the series listed under Homo sapiens [3] came out at 589. In series [20], this compound yielded an IC50 of 2.8 nM.

The values are drawn from ChEMBL document CHEMBL3352462, “Aldosterone synthase inhibitors as promising treatments for mineralocorticoid dependent cardiovascular and renal diseases” (J Med Chem, 2014).
